In ChEMBL document CHEMBL1134500, “Investigations of new lead structures for the design of selective estrogen receptor modulators” (J Med Chem, 2001) one finds RBA and Activation data, which are given here for seven compounds.

A value given as a limit tells only on which side of the number the result lay.

Assay [1] concerns the target Estrogen receptor (Bos taurus) (UniProt Q9XSB5+P49884). In words: Displacement of 17-beta-[3H]-estradiol from estrogen receptor relative to 17-beta-estradiol. The format is protein assay. The method, boiled down: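 Competitive binding with calf uterine cytosol as receptor source and 17β-[3H]estradiol (0.723 pmol per tube) as tracer. Compounds were dissolved in ethanol, diluted in TRIS buffer to six to eight concentrations and incubated overnight at 4 °C. Free ligand was removed with dextran-charcoal (90 min, 4 °C), then supernatant was scintillation counted. Nonspecific binding was set with 2 nmol estradiol. RBA = ratio of 50%-inhibiting concentrations (estradiol/sample) × 100%.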

The target of assay [2] is T1, Estrogen receptor (Homo sapiens) (UniProt P03372).
T1 sequence (whole entry): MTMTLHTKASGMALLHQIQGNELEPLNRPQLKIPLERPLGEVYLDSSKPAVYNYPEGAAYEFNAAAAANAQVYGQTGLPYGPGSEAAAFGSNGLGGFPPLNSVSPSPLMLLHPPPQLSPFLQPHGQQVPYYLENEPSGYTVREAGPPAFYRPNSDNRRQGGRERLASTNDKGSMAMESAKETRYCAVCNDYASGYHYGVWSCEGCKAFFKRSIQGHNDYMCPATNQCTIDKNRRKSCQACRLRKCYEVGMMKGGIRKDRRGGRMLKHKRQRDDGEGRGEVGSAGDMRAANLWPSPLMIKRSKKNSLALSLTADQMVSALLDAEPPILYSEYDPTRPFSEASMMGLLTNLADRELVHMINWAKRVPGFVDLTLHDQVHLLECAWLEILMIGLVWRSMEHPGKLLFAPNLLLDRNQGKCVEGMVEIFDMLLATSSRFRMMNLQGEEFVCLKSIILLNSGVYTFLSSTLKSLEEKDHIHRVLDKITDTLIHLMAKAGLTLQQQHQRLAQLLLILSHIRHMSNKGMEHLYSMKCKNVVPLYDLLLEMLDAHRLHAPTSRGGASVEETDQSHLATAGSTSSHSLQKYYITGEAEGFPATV
In words: Transcriptional activation in MCF-7-2a cells expressing estrogen receptor alpha at 10e-6 M. The format is functional, cell-based. The method, boiled down: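 MCF-7-2a cells were precultured one week in DMEM with L-glutamine, antibiotics and dextran/charcoal-treated BCS (50 mL/L), then seeded in six-well plates. After 24 h compounds were added (10^-5 to 10^-10 M final) and cells incubated 50 h, then lysed 20 min at room temperature. Luciferase luminescence (RLU) was read for 10 s and normalized to Bradford protein.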

On to `Oc1ccc([C@H]2NCCN[C@H]2c2c(Cl)cc(O)cc2Cl)c(Cl)c1`, for which, in assay [1], the RBA is below 0.02%. In addition, the Activation in assay [2] is 20%.

Compound `COc1ccc([C@H]2N=CN[C@H]2c2c(Cl)cc(OC)cc2Cl)c(Cl)c1` registered an RBA in assay [1] of 0%. The Activation in assay [2] amounted to 6%.

`Oc1ccc(-c2[nH]cnc2-c2c(Cl)cc(O)cc2Cl)c(Cl)c1` yielded an RBA in assay [1] of 0.1%. In assay [2], this compound registered an Activation of 27%.

`COc1ccc([C@H]2NCCN[C@H]2c2c(Cl)cc(OC)cc2Cl)c(Cl)c1` displayed an RBA in assay [1] of 0%. Further, the Activation in assay [2] came to 3%.

For the compound `COc1ccc(-c2[nH]cnc2-c2c(Cl)cc(OC)cc2Cl)c(Cl)c1`, in assay [1], the RBA came to 0%. The Activation in assay [2] stood at 6%.

In assay [1], `COc1ccc([C@@H](N)[C@@H](N)c2c(Cl)cc(OC)cc2Cl)c(Cl)c1` registered an RBA of 0%. Moreover, the Activation in assay [2] is 0%.

Consider `N[C@H](c1ccc(O)cc1Cl)[C@@H](N)c1c(Cl)cc(O)cc1Cl`, for which the RBA in assay [1] came to 1.5%. The Activation in assay [2] stood at 98%.
